Results from ChEMBL document CHEMBL2346506, “Cytotoxicity and modulation of cancer-related signaling by (Z)- and (E)-3,4,3',5'-tetramethoxystilbene isolated from Eugenia rigida” (J Nat Prod, 2013).
One block for each compound: values may come before it.

Assays:
[1] = test system: KB; assay: Cytotoxicity against human KB cells assessed as growth inhibition measured after 48 hrs by Neutral Red dye assay
[2] = test system: Vero; assay: Cytotoxicity against african green monkey Vero cells assessed as growth inhibition measured after 48 hrs by Neutral Red dye assay; conditions: Chlorocebus sabaeus
[3] = test system: SK-MEL; assay: Cytotoxicity against human SK-MEL cells assessed as growth inhibition measured after 48 hrs by Neutral Red dye assay
[4] = test system: LLC-PK1; assay: Cytotoxicity against pig LLC-PK1 cells assessed as growth inhibition measured after 48 hrs by Neutral Red dye assay; conditions: Sus scrofa, LLC-PK1, 48 h
[5] = test system: SK-OV-3; assay: Cytotoxicity against human SKOV3 cells assessed as growth inhibition measured after 48 hrs by Neutral Red dye assay; conditions: SK-OV-3, 48 h
[6] = test system: HeLa; assay: Cytotoxicity against human HeLa cells assessed as growth inhibition measured after 48 hrs by Neutral Red dye assay
[7] = test system: BT-549; assay: Cytotoxicity against human BT549 cells assessed as growth inhibition measured after 48 hrs by Neutral Red dye assay; conditions: BT-549, 48 h
[8] = test system: HL-60; assay: Inhibition of PMA induced ROS generation in human HL60 cells assessed as inhibition of ROA mediated oxidation of DCFH; format: functional, cell-based
Summary of the method: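 HL-60 cells (0.8 × 10⁶/mL) in RPMI-1640 with 10% FBS were pretreated 30 min with compound (0.4–100 μM). PMA (100 ng/mL) was then added for 30 min, followed by DCFH-DA (5 μg/mL) for 15 min. DCF fluorescence read at Ex 485 / Em 530 nm and compared with vehicle control. Trolox served as positive control.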

[9] = molecular target: T1, Nitric oxide synthase, inducible (Mus musculus, UniProt P29477); assay: Inhibition of iNOS in LPS-induced mouse RAW264.7 cells assessed as inhibition of […] at measured after 24 hrs; format: cell-based
T1 sequence (P29477 whole entry): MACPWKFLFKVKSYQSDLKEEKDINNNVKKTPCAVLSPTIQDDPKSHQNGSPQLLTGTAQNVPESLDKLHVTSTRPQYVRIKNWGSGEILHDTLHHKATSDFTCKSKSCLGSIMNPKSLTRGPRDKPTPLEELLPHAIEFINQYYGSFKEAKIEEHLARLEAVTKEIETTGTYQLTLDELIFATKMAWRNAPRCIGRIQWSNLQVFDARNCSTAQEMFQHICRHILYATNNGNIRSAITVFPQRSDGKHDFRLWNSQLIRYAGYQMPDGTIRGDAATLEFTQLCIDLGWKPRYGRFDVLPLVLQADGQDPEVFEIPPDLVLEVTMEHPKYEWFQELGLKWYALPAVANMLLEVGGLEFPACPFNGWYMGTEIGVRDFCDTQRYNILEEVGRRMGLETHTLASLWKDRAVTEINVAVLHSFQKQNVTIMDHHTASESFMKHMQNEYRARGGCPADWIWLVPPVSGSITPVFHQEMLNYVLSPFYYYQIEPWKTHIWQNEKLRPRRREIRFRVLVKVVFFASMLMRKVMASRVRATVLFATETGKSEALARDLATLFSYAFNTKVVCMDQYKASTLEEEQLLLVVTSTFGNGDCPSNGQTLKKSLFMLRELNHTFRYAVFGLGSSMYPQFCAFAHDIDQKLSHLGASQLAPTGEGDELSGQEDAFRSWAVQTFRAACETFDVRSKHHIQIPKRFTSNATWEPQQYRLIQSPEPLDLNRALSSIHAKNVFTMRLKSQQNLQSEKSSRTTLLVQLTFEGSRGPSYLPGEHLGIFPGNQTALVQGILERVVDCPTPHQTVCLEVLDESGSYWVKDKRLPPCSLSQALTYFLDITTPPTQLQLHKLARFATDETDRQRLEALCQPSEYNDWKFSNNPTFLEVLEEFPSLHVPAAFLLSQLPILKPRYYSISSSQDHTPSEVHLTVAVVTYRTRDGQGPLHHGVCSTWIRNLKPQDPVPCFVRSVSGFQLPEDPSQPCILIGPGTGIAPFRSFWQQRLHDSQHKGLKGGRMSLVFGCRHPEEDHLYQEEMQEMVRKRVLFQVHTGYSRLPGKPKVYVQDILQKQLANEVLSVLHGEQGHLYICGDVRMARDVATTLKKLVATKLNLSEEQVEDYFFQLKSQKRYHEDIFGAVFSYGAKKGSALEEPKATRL
Summary of the method: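 Mouse RAW 264.7 macrophages were seeded at 50 000 cells/well and grown 24 h. They were pretreated with samples for 30 min, then stimulated with LPS at 5 μg/mL for 24 h. Nitrite in the supernatant was measured by Griess reagent, and inhibition was calculated against the vehicle control. IC50 came from dose–response curves, with cytotoxicity checked in parallel.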

SMILES: COc1cccc2c1C(=O)c1c(O)c3c(c(O)c1C2=O)C[C@@](O)(C(=O)CO)C[C@@H]3O[C@H]1C[C@H](N)[C@H](O)[C@H](C)O1 [DOXORUBICIN]
- IC50 [1]: 3.8 µM
- IC50 [2]: > 9.2 µM
- IC50 [3]: 1.5 µM
- IC50 [4]: 1.6 µM
- IC50 [5]: 2.6 µM
- IC50 [6]: 3.9 µM
- IC50 [7]: 3.7 µM

- IC50 [8]: 1.4 µM
SMILES: Cc1c(C)c2c(c(C)c1O)CCC(C)(C(=O)O)O2 (centres undefined) [TROLOX]

- IC50 [9]: 8 µM
SMILES: C=C1C(=O)O[C@@H]2C3O[C@]3(C)CC/C=C(\C)CC[C@@H]12 (some centres undefined)
